Assay results published in ChEMBL document CHEMBL4152329, “Benzofuran hydrazones as potential scaffold in the development of multifunctional drugs: Synthesis and evaluation of antioxidant, photoprotective and antiproliferative activity” (Eur J Med Chem, 2018).
pIC50: −log10 of the molar value.

Tests used:
[1] = Antiproliferative activity against human Colo38 cells after 7 days by Coulter counter method; type: functional, cell-based; conditions: 168 h
Summary of the method: (§1)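 RPMI 1640 with 10% FBS, penicillin, streptomycin and 2 mM glutamine, pH 7.2, 37 °C, 5% CO2. Stocks 20 mM in MeOH/DMSO 10%, diluted in MeOH, added at serial dilutions. Cells suspended in physiological solution and counted by Coulter counter. IC50 = 50% growth inhibition while untreated cells in log phase. Untreated cells as negative control on every plate.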

[2] = UV filtering activity of the compound assessed as maximum absorption wavelength; type: functional
Summary of the method: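 UV absorption spectrum recorded in methanol at 0.000034 (± 0.0000033) M; wavelength of maximum absorption taken, together with molar extinction coefficient.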

[3] = UV filtering activity of the compound assessed as wavelength at which the integral of the spectral absorbance curve reaches 90% of area under the curve from 290 to 400 nm; type: functional
Summary of the method: (§2)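 Spectra recorded on methanolic solutions at 0.000034 (± 0.0000033) M. Absorbance converted to transmittance by A(λ) = −Log[T(λ)], and SPF, UVA/UVB ratio, UVAPF and critical wavelength derived from the transmittance spectrum. Method adapted from the official in vitro SPF method; UVAPF per ISO-24443. PBSA served as reference.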

[4] = Antioxidant activity assessed as ferric ion reducing activity by measuring trolox equivalents after 10 mins by FRAP assay; type: functional
Summary of the method: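 Reagent made fresh: 0.1 M acetate buffer pH 3.6, 10 mM TPTZ in 40 mM HCl and 20 mM FeCl3 at 10:1:1 (v/v/v). Diluted sample (0.1 mL) added to 1.9 mL reagent; solvent used for blank. Absorbance at 593 nm after 10 min, increase taken over blank. Expressed as Trolox activity from calibration curve.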

[5] = UV filtering activity of the compound assessed as UVA protection factor value relative to control; type: functional; summary of the method: as §2
[6] = UV filtering activity of the compound assessed as solar protection factor relative to control; type: functional; summary of the method: as §2
K562 [7] = assay: Antiproliferative activity against human K562 cells after 7 days by Coulter counter method; type: functional, cell-based; conditions: K562, 168 h; summary of the method: as §1
[8] = UV filtering activity of the compound assessed as UVA/UVB ratio; type: functional; summary of the method: as §2
[9] = Antioxidant activity assessed as AAPH-induced radical scavenging activity by measuring trolox equivalents for oxygen radical absorbance capacity measured at 5 mins intervals up to 30 mins by ORAC-FL assay; type: functional
Summary of the method: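 Fluorescein (85 nM) as target, AAPH as peroxyl radical generator, 0.2 mL final volume. Compounds dissolved in methanol and diluted in phosphate buffer pH 7.4. Fluorescence read at ex 485/em 538 nm, 37 °C, every 5 min up to 30 min after AAPH. Value from difference in areas under fluorescein decay curves, blank vs sample. Trolox calibration 40–240 µM; µmol TE per gram compound.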

[10] = Antioxidant activity assessed as DPPH free radical scavenging activity by measuring trolox equivalent by spectrophotometric analysis; type: functional
Summary of the method: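 Diluted compound solution (0.750 mL) added to 1.5 mL methanolic DPPH. Absorbance decrease read at 517 nm. Blank was DPPH plus methanol. Inhibition % = [(AB−As)/AB]×100. Trolox calibration curve used as standard.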

K562 [11] = assay: Induction of erythroid differentiation on human K562 cells after 5 days by benzidine staining-based assay; type: functional
Summary of the method: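 K562 cells treated in culture, then scored for erythroid differentiation by benzidine staining with 0.2% benzidine in 5 M glacial acetic acid and 10% H2O2. Assayed after 5, 6 and 7 days of treatment; value given as percentage of differentiated cells.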

| SMILES | pIC50 [1] | Activity [2] [nm] | Activity [3] [nm] | Activity [4] [µmolequiv/g] | UVAPF [5] | SPF [6] | pIC50 (K562 [7]) | Ratio [8] | Activity [9] [µmolequiv/g] | Activity [10] | Activity (K562 [11]) [%] |
| --- | --- | --- | --- | --- | --- | --- | --- | --- | --- | --- | --- |
| CCN(CC)c1ccc(/C=N/NC(=O)c2cc3ccccc3o2)c(O)c1 | 6.36 | 381 | 387 | 4150 | 3.6 | 2.59 | 6.28 | 1.29 | 22100 | 1010 µmolequiv/g |  |
| O=C(N/N=C/c1cc(O)ccc1O)c1cc2ccccc2o1 | 5.20 | 306 | 366 | 6970 | 2.38 | 2.18 | 4.43 | 1.33 | 19000 | 6200 µmolequiv/g |  |
| O=C(N/N=C/c1ccc(O)cc1O)c1cc2ccccc2o1 | 6.24 | 343 | 342 | 1210 | 1.5 | 10.2 | 5.37 | 0.26 | 9380 | 149 µmolequiv/g | 5 |
| O=C(N/N=C/c1cc(Cl)ccc1O)c1cc2ccccc2o1 | 5.69 | 310 | 357 | 46.3 | 2.89 | 5.78 | 5.43 | 1.14 |  | Below limit of detection |  |
| O=C(N/N=C/c1c(O)cc(O)cc1O)c1cc2ccccc2o1 | 4.61 | 345 | 366 | 4020 | 2.02 | 1.99 | 4.19 | 1.32 | 3560 | 1140 µmolequiv/g |  |
| O=C(N/N=C/c1cccc(O)c1)c1cc2ccccc2o1 | 5.21 | 314 | 353 | 1670 | 2.45 | 7.58 | 4.28 | 0.85 | 6790 | 76.7 µmolequiv/g |  |
| O=S(=O)(O)c1ccc2[nH]c(-c3ccccc3)nc2c1 |  | 302 | 394 |  | 5.1 | 1.68 |  | 1.27 |  |  |  |
| O=C(N/N=C/c1c(O)ccc2ccccc12)c1cc2ccccc2o1 | 5.52 | 329 | 359 | 132 | 2.85 | 8.82 | 5.35 | 0.39 |  | 132 µmolequiv/g |  |
| O=C(N/N=C/c1ccc(O)c(O)c1O)c1cc2ccccc2o1 | 5.19 | 336 | 353 | 13200 | 2.45 | 7.58 | 5.22 | 0.85 | 5260 | 9210 µmolequiv/g |  |
| COc1cc(/C=N/NC(=O)c2cc3ccccc3o2)ccc1O | 4.31 | 334 | 371 | 3100 | 5.57 | 3.36 | 5.25 | 2.33 | 10900 | 101 µmolequiv/g | 5 |
| O=C(N/N=C/c1ccc(O)cc1)c1cc2ccccc2o1 | 4.40 | 328 | 322 | 2290 | 1.03 | 3.4 | 4.10 | 0.29 | 26100 | 45.8 µmolequiv/g |  |
